ChEMBL document CHEMBL3227925, “Structure-activity relationship in a new series of atropine analogues. 1. N,N'-Disubstituted 6,7-diazabicyclo[3.2.2]nonane derivatives” (J Med Chem, 1979)
Counter-ions that a name gives are not always drawn. Active and inactive are the calls of the source. The calls are words filed in the database; no cut-off is given here.

Legend:
[1] = Antagonist activity at muscarinic acetylcholine receptor in guinea pig ileum assessed as inhibition of acetylcholine-induced contraction; type: tissue-based, Cavia porcellus
Procedure, shortened: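 Ileum segments (~2 cm) from freshly killed guinea pigs in a 10-mL organ bath of Tyrode solution at 37 °C, air-bubbled. Isotonic contractions recorded. Acetylcholine dose-response curves run without and with antagonist. Affinity constants calculated from the dose ratio. Values are means of two to four separate experiments ± SD.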

[2] = Toxicity in ip dosed mouse; type: organism-based; conditions: in vivo
Procedure, shortened: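 Preliminary LD50 determination in mice given the drugs intraperitoneally.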

Cavia porcellus [3] = organism: Cavia porcellus; experiment: Competitive antagonist activity at muscarinic acetylcholine receptor in guinea pig ileum assessed as inhibition of acetylcholine-induced contraction at 1.1X10'-8 M; type: tissue-based
Procedure, shortened: (§1)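 Guinea pig ileum (~2 cm, freshly killed animals) in a 10-mL Tyrode bath at 37 °C, air-bubbled, isotonic lever recording. Acetylcholine dose-response curves recorded alone and with antagonist present at a single fixed concentration (1×10^-8 or 1.1×10^-8 M). The curves were compared for shift.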

Cavia porcellus [4] = organism: Cavia porcellus; experiment: Competitive antagonist activity at muscarinic acetylcholine receptor in guinea pig ileum assessed as inhibition of acetylcholine-induced contraction at 1X10'-8 M; type: tissue-based; procedure, shortened: as §1
[5] = Displacement of [3H]4-NMPB from muscarinic acetylcholine receptor in mouse brain; type: tissue-based

| SMILES | Kd [1] [nM] | also measured |
| --- | --- | --- |
| CN1[C@@H]2CC[C@@H](C[C@H](OC(=O)C(CO)c3ccccc3)C2)N1C (stereo in doubt; 1) | 1.7 | LD50 [2]: 150 mg/kg |
| CN1[C@@H]2CC[C@@H](C[C@H](OC(=O)C(CO)c3ccccc3)C2)N1C (stereo in doubt; 2) [listing 1 of 2 here] | 0.066 |  |
| CN1[C@@H]2CC[C@@H](C[C@H](OC(=O)C(CO)c3ccccc3)C2)N1C (stereo in doubt; 4) | 170 |  |
| CN1[C@@H]2CC[C@@H](C[C@H](OC(=O)C(CO)c3ccccc3)C2)N1C (stereo in doubt; 5) [listing 1 of 2 here] |  | inhibition (Cavia porcellus [3]): Active |
| CN1[C@@H]2CC[C@@H](C[C@H](OC(=O)C(CO)c3ccccc3)C2)N1C (stereo in doubt; 2) [listing 2 of 2 here] |  | inhibition (Cavia porcellus [4]): Active |
| CN1[C@@H]2CC[C@@H](C[C@H](OC(=O)C(CO)c3ccccc3)C2)N1C (stereo in doubt; 5) [listing 2 of 2 here] | 1.6 | Kd [5]: 2.1 nM |
| CN1[C@@H]2CC[C@@H](C[C@H](OC(=O)C(CO)c3ccccc3)C2)N1C (stereo not given in full) | 0.091 |  |
| CN1[C@@H]2CC[C@H]1C[C@@H](OC(=O)C(CO)c1ccccc1)C2 (stereo not given in full) [ATROPINE SULFATE] | 0.49 |  |
